Results on 16 compounds are retold here after ChEMBL document CHEMBL3576826, “New Monocyclic, Bicyclic, and Tricyclic Ethynylcyanodienones as Activators of the Keap1/Nrf2/ARE Pathway and Inhibitors of Inducible Nitric Oxide Synthase” (J Med Chem, 2015).

Test [1] addresses T1, Nitric oxide synthase, inducible (Mus musculus, UniProt P29477).
T1 sequence (P29477 whole entry): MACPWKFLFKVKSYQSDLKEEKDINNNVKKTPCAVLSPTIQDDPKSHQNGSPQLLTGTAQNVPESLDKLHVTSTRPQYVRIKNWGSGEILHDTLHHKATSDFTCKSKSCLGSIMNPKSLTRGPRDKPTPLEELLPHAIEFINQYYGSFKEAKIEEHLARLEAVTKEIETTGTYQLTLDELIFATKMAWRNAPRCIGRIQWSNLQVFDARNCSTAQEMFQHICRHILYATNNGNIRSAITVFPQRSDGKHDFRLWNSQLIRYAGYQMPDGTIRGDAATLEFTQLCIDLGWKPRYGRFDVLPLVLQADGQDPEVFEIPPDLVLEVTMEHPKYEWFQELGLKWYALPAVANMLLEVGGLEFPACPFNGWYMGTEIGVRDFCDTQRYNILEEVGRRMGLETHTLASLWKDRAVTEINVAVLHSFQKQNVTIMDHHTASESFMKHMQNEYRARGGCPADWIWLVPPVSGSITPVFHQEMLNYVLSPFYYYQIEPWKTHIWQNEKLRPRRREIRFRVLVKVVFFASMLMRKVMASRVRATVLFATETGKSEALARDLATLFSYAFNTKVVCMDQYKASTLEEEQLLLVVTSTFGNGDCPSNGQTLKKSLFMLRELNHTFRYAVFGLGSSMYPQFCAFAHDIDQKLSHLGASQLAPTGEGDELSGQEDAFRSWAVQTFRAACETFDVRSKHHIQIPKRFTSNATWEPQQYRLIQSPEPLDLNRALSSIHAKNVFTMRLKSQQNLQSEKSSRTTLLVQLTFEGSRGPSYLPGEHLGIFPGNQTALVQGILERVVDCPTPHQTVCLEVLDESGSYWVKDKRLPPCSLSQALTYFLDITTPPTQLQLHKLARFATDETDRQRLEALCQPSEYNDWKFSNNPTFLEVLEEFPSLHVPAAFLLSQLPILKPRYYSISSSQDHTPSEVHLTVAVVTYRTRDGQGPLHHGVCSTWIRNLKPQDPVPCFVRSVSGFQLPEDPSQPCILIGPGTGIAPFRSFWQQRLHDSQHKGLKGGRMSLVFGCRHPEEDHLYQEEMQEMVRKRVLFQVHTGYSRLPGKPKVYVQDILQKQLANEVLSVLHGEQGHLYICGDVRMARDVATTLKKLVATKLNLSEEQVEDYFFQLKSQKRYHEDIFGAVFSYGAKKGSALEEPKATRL
Briefly: Inhibition of iNOS in LPS-stimulated mouse RAW264.7 cells assessed as inhibition of nitric oxide production after 48 hrs by Griess assay. It counts as cell-based. Background: Griess reagent forms a coloured azo dye with nitrite.

Test [2] concerns the target Kelch-like ECH-associated protein 1/Nuclear factor erythroid 2-related factor 2 (Mus musculus) (UniProt Q60795+Q9Z2X8). The test can be described thus: Activation of Keap1/Nrf2/ARE pathway in mouse Hepa-1c1c7 cells assessed as double induction of NQO1 specific activity after 48 hrs by bicinchoninic acid assay. Type of test: cell-based. In a few lines:
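Hepa1c1c7 cells, 10000 per well, grown 24 h, then exposed to increasing concentrations for 48 h. Lysed; protein by BCA assay; NQO1 specific activity measured. CD = concentration doubling NQO1 specific activity, used as inducer potency. Eight replicate wells per concentration; SD 5–10%.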

SMILES strings stand for the structures.

Sequence of Kelch-like ECH-associated protein 1/Nuclear factor erythroid 2-related factor 2 (Mus musculus) (Q60795 whole entry, looked up): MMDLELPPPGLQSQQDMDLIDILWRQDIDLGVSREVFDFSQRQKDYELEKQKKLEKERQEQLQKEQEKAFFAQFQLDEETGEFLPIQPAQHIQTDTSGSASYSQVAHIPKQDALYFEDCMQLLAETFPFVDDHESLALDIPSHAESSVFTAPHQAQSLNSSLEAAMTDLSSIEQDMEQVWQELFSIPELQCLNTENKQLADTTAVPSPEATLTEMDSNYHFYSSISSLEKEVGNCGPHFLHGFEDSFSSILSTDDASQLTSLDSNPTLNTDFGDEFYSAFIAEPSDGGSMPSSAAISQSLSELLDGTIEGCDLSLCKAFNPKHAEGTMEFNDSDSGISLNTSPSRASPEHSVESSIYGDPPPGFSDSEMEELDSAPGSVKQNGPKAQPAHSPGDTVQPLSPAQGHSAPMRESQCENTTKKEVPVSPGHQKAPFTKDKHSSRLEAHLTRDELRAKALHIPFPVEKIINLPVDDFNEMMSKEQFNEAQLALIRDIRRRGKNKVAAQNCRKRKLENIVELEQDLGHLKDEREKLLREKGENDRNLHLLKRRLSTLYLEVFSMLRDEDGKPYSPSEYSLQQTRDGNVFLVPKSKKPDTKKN
Sequence of Kelch-like ECH-associated protein 1/Nuclear factor erythroid 2-related factor 2 (Mus musculus) (Q9Z2X8 whole entry, looked up): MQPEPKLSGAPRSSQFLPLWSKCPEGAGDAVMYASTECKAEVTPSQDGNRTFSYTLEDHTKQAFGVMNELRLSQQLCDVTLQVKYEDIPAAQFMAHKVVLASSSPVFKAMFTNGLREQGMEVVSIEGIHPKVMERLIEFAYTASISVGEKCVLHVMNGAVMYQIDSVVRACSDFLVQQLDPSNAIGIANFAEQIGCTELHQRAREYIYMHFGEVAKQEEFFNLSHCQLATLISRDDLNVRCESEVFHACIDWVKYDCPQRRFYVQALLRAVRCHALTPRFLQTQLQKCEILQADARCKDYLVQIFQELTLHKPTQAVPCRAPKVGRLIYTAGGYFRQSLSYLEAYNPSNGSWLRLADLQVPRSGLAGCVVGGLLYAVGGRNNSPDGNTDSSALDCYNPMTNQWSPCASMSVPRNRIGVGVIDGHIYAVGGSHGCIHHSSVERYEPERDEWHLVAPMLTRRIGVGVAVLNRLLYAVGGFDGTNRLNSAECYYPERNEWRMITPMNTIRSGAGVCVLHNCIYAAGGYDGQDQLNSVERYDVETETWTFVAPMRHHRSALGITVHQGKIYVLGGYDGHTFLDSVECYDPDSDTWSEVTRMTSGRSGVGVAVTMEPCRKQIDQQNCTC

Turning to `C[S+]([O-])CCCCN=C=S` (stereo not drawn) [SULFORAPHANE], the IC50 – broadly, the concentration needed to halve the response being measured – in test [1] amounted to 400 nM. In test [2], the CD came to 200 nM.
For the compound `C#CC12C=C(C#N)C(=O)C=C1c1ccccc1C2` (stereo not drawn), the IC50 in test [1] (raw264.7) amounted to 380 nM. Besides, in test [2], the CD was 41 nM.
As for `C#CC12C=C(C#N)C(=O)C=C1c1ccccc1CC2` (stereo not drawn), the CD in test [2] was 150 nM.
In the case of `C#CC1(CC)C=CC(=O)C(C#N)=C1` (stereo not drawn), the CD in test [2] was 42 nM.
In the case of `C#CC1(C=C)C=CC(=O)C(C#N)=C1` (stereo not drawn), the IC50 in test [1] (raw264.7) was found to be 16 nM. Further, the CD in test [2] was 20 nM.
The corresponding values for `C#CC12C=C(C#N)C(=O)C=C1C(C)(C)CC2` (stereo not drawn) are 200 nM and 100 nM.
Turning to `C#CC1(C)C=CC(=O)C(C#N)=C1` (stereo not drawn), the IC50 in test [1] (raw264.7) was 18 nM. In test [2], the CD came out at 21 nM.
Take `C#CC12C=C(C#N)C(=O)C=C1c1c(C)cccc1CC2` (stereo not drawn): the half-inhibitory concentration (IC50) in test [1] (raw264.7) worked out at 940 nM. Further, the CD in test [2] is 1800 nM.
Consider `C#CC12C=C(C#N)C(=O)C=C1c1c(Cl)cccc1CC2` (stereo not drawn), for which the CD in test [2] amounted to 900 nM.
`C#C[C@]12C=C(C#N)C(=O)C=C1[C@@]1(C)C=C(C#N)C(=O)C(C)(C)[C@@H]1CC2` (racemic): in test [1] (raw264.7), the half-maximal inhibitory concentration (IC50) was 1 nM. In addition, the CD in test [2] turned out to be 0.9 nM.
Turning to `C#CC12C=C(C#N)C(=O)C=C1c1c(Cl)cccc1C2` (stereo not drawn), the IC50 in test [1] (raw264.7) was 800 nM. Besides, the CD in test [2] worked out at 130 nM.
With `C#CC12C=C(C#N)C(=O)C=C1c1c(Br)cccc1CC2` (stereo not drawn), in test [1] (raw264.7), the IC50 was 650 nM. Besides, the CD in test [2] came to 1300 nM.
Regarding `C#CC1(C#C)C=CC(=O)C(C#N)=C1`, the IC50 in test [1] (raw264.7) was 210 nM. Also, the CD in test [2] came to 180 nM.
With `C#CC12C=C(C#N)C(=O)C=C1CCC2` (stereo not drawn), the IC50 in test [1] (raw264.7) worked out at 160 nM. Moreover, in test [2], the CD came out at 56 nM.
In the case of `CC1(C)CC[C@]2(C(=O)O)CC[C@]3(C)[C@H](C(=O)C=C4[C@@]5(C)C=C(C#N)C(=O)C(C)(C)[C@@H]5CC[C@]43C)[C@@H]2C1` [BARDOXOLONE], the 50% inhibitory concentration (IC50) in test [1] (raw264.7) was determined as 23 nM. For the same compound, the CD in test [2] worked out at 2.3 nM.
As for `C#CC1(C)C=C(C#N)C(=O)c2ccccc21` (stereo not drawn), the CD in test [2] stood at 220 nM.
